Beta cell apopt: blocks beta cell apoptosis | INS-1E cytokine-induced death, ATP luminescence, 48 h; percent of positive-control rescue, neutral wells zero | protection from apoptosis, % (test concentration not listed) | hit rate 0.8% among 300,000 | AID 435005;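 active means Every replicate reaches about 75%, or at least half do and their mean reaches it too, limit read from the data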;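 further: higher means more ATP so stronger rescue from cytokine killing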
Efflux pump mplx: blocks antifungal efflux pumps in multiplex yeast assay | S. cerevisiae Candida pump triplex, Nile Red efflux | inhibition, % at 10 µM | hit rate 0.44% among 330,000;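 active means plate passing quality check with inhibition over a set limit, or well fluorescence over plate mean plus 4 SD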;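 further: Nile Red retained in pooled yeast measured as flow cytometry median fluorescence; higher means more Nile Red kept so more efflux inhibition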
WT yeast gro inh: growth inhibition of WT yeast, mitochondrial fusion screen; mitochondrial fusion phenotypic screen, WT strain; inhibition, % at 10 µM; hit rate 2.1% among 190,000; in the data active means inhibition above about 58%; tested in S. cerevisiae
T cruzi repl: blocks replication of Trypanosoma cruzi; T. cruzi beta-gal in NIH3T3, luminescence, 90 h; inhibition, % (no concentration beside the values); hit rate 1.4% among 300,000;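 active means mean inhibition across valid replicates above about 55%, limit read from the data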;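 further: signal also drops with host cell toxicity which is not excluded here; higher percent means less beta-gal luminescence so fewer parasites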
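Assay system: NIH/3T3 host cells with β-galactosidase reporter T. cruzi; input: 5,000 host fibroblasts per well; compound: single 50 nL compound addition per well in DMSO; timing: ≥90 h infection period, 3 h prior cell attachment; measured by: GalScreen β-gal luminescence, detergent lysis, 60 min; evaluation: percent inhibition of parasite-derived β-gal signal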
SUMO Mot1 rescue: inhibitors of SUMOylation pathway: yeast Mot1-301 growth rescue; S. cerevisiae Mot1-301 growth rescue, ATP luminescence, 38.5C; percent above DMSO median, 100 means doubled; hit rate 1% among 320,000; growth rescue, % at 18.8 µM;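 active means every valid replicate shows activation above 250% relative to neutral control wells; inactive means the rest, any valid replicate at or below 250%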
CSC inhib: cancer stem cell inhibition | hit rate 1.1% among 300,000 | cancer stem cell-like cells viability, luminescence | AID 2717 | inhibition, % at 7.5 µM; in the data active means inhibition above about 75%; tested in HMLE shEcad cells
Cmpd fluor yeast: flagged as fluorescent in efflux inhibitor counter-screen. shares compounds with Efflux pump mplx. hit rate 4% among 1,700. AID 588517. S. cerevisiae AD/pABC3, compound fluorescence, flow cytometry. fluorescence ratio to DMSO, % at 10 µM;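 active means fluorescence ratio to DMSO above its plate's cutoff, the plate mean ratio plus 5 SD, cut at about 210% in these data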;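 further: unstained yeast with no Nile Red so the signal is compound autofluorescence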
CaMdr1 efflux inh: inhibitors of Candida albicans Mdr1 efflux pump; hit rate 1% among 1,700; inhibition, % at 10 µM; shares compounds with Efflux pump mplx; S. cerevisiae AD/CaMDR1, Nile Red efflux, flow cytometry; in the data active means inhibition above about 26%;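 further: higher means more Nile Red retained so more efflux inhibition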
Cdr2 pump inh: blocks the Candida albicans Cdr2 efflux pump in yeast | hit rate 4% among 1,700 | AID 588520 | shares compounds with Efflux pump mplx | Nile Red retention ratio vs DMSO, % at 10 µM | S. cerevisiae AD/CaCDR2, Nile Red retention, flow cytometry; in the data active means Nile Red retention ratio vs DMSO above about 190%;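 further: higher ratio means more blocking of Cdr2 efflux of the dye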
CaCdr1 efflux inh: Candida Cdr1 efflux pump inhibition; shares compounds with Efflux pump mplx; S. cerevisiae AD/CaCDR1, Nile Red efflux, flow cytometry; inhibition, % at 10 µM; hit rate 1% among 1,700;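 active means inhibition above the screen-wide mean plus twice its standard deviation, cut at about 32% in these data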
Of the large screens only hits and unclear results are named; the others gave an inactive call (follow-up assays come after a bar, where shown). The list is not random: actives were taken first. Their share in the collection is about 4.8%.

CCCCCCCCCCOC(=O)Cn1c(COc2ccc(Cl)cc2)[n+](C)c2ccccc21	Beta cell apopt 122, Efflux pump mplx 3.1, CSC inhib 109 (no result: WT yeast gro inh) | Cmpd fluor yeast inactive | CaMdr1 efflux inh inactive | Cdr2 pump inh 222 | CaCdr1 efflux inh inactive
O=C1N=c2ccccc2=C1c1sc(NS(=O)(=O)Cc2ccccc2)nc1O	Efflux pump mplx 0.7 (no result: WT yeast gro inh) | Cmpd fluor yeast inactive | CaMdr1 efflux inh inactive | Cdr2 pump inh inactive | CaCdr1 efflux inh inactive
COc1ccc(C(C(=O)NC(C)(C)C)N(C(=O)CCC(=O)Nc2cc(C)on2)c2cccc(F)c2)cc1 (stereo not given)	none (no result: WT yeast gro inh) | Cmpd fluor yeast inactive | CaMdr1 efflux inh inactive | Cdr2 pump inh inactive | CaCdr1 efflux inh inactive
O=C(CC(Cc1ccccc1)C(=O)O)Nc1ccc(F)cc1 (stereo not given)	none (no result: Beta cell apopt, WT yeast gro inh)
Cc1ccc(C(C(=O)NC2CCCC2)N(C(=O)CCC(=O)Nc2cc(C)on2)c2ccccc2)cc1 (stereo not given)	none | Cmpd fluor yeast inactive | CaMdr1 efflux inh inactive | Cdr2 pump inh inactive | CaCdr1 efflux inh inactive
COc1ccc(C(=O)C(CN2CCOCC2)c2ccccc2)cc1 (stereo not given)	none
NC(=O)c1c(NC(=O)C(=O)N2CCOCC2)sc2c1CCC2	none (no result: WT yeast gro inh)
Cc1ccc(Cn2cccc2C2=NC(C)CO2)cc1 (stereo not given)	none
CCOc1ccccc1/C=C/c1onc(C)c1S(=O)(=O)N1CCC(C(=O)N(CC)CC)CC1	Efflux pump mplx 0.2 (no result: WT yeast gro inh) | Cmpd fluor yeast inactive | CaMdr1 efflux inh inactive | Cdr2 pump inh inactive | CaCdr1 efflux inh inactive
COc1cc(NC(=O)CN(C)S(=O)(=O)c2ccc3c(c2)CC(C)N3C(C)=O)cc(OC)c1OC (stereo not given)	none (no result: WT yeast gro inh)
CN(C)C(=O)c1ccc(NC(=O)c2ccc(-c3ccc(Cl)cc3)o2)cc1	Efflux pump mplx 0.6 (no result: WT yeast gro inh) | Cmpd fluor yeast inactive | CaMdr1 efflux inh inactive | Cdr2 pump inh inactive | CaCdr1 efflux inh inactive
O=C(Nc1ccccc1C(=O)O)c1ccc(NC(=O)c2ccc(Br)o2)cc1	none | Cmpd fluor yeast inactive | CaMdr1 efflux inh inactive | Cdr2 pump inh inactive | CaCdr1 efflux inh inactive
N#C/C(=C(/O)c1ccc(-c2cccc([N+](=O)[O-])c2)o1)c1nc2ccccc2s1	none (no result: Beta cell apopt, Efflux pump mplx, SUMO Mot1 rescue, CSC inhib)
CC1CCN(C(=O)c2ccc(S(=O)(=O)Cc3ccccc3F)c([N+](=O)[O-])c2)CC1	Efflux pump mplx 5.8 | Cmpd fluor yeast inactive | CaMdr1 efflux inh inactive | Cdr2 pump inh inactive | CaCdr1 efflux inh inactive
O=C(COc1ccccc1)Nc1nnc(COc2ccccc2)s1	none (no result: WT yeast gro inh) | Cmpd fluor yeast inactive | CaMdr1 efflux inh inactive | Cdr2 pump inh inactive | CaCdr1 efflux inh inactive
COc1ccc(C2CC(c3cccs3)=NN2C(=O)COC(=O)C2CCCCC2)cc1OC (stereo not given)	none (no result: SUMO Mot1 rescue)
O=C(Nc1ccnn1C1CCN(Cc2ccc(CO)o2)CC1)c1ccccc1	none (no result: WT yeast gro inh)
COc1ccc(CNC(=O)C(=O)NCC2OCCN2S(=O)(=O)c2ccc(OC)c(OC)c2)cc1 (stereo not given)	none (no result: WT yeast gro inh) | Cmpd fluor yeast inactive | CaMdr1 efflux inh inactive | Cdr2 pump inh inactive | CaCdr1 efflux inh inactive
C/C(=N\Nc1ncnc2sc(C)c(C)c12)c1ccccn1	Beta cell apopt 98, Efflux pump mplx 30 (no result: WT yeast gro inh, CSC inhib) | Cmpd fluor yeast inactive | CaMdr1 efflux inh inactive | Cdr2 pump inh inactive | CaCdr1 efflux inh inactive
CCOCc1nnc(NC(=O)COc2ccc3c(c2)OCO3)s1	Efflux pump mplx 1.7 (no result: WT yeast gro inh) | Cmpd fluor yeast inactive | CaMdr1 efflux inh inactive | Cdr2 pump inh inactive | CaCdr1 efflux inh inactive
CC(C)OC(=O)c1ccc(COC(=O)c2cccc(-c3nnc(-c4ccccc4)o3)c2)cc1	Efflux pump mplx 7.6 | Cmpd fluor yeast inactive | CaMdr1 efflux inh inactive | Cdr2 pump inh inactive | CaCdr1 efflux inh inactive
COc1ccc(C(C(=O)NC(C)(C)C)N(CC2CCCO2)C(=O)CCC(=O)Nc2cc(C)on2)cc1 (stereo not given)	Efflux pump mplx 0.8 | Cmpd fluor yeast inactive | CaMdr1 efflux inh inactive | Cdr2 pump inh inactive | CaCdr1 efflux inh inactive
Cc1c(CCC(=O)NCCCN2CCCC2=O)c(=O)oc2c(C)c(O)ccc12	none (no result: WT yeast gro inh)

Screening data (PubChem BioAssay)
